How the values were obtained:
SiHa = assay: Cytotoxicity against human SiHa cells after 48 hrs by sulforhodamine B assay; format: functional
How it was run: (§1)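 Cells were grown in RPMI 1640 with 10% FBS and 2 mM L-glutamine, seeded at densities set by doubling time, and left 24 h before drug. Exposure was 48 h continuous at 0.1, 1, 10 and 100 µM, triplicate wells. Cells were fixed in cold 10% TCA for 60 min at 4 °C and stained with SRB. Bound dye was eluted with 10 mM Tris and read at 540 nm (690 nm reference). GI50 was the concentration halving net protein increase versus control.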

[1] = Cytotoxicity against human AW13516 cells after 48 hrs by sulforhodamine B assay; format: functional; how it was run: as §1
DNA [2] = assay: Binding affinity to calf thymus DNA at pH 7.0 at 20 uM after 36 hrs by thermal denaturation assay; format: nucleic-acid assay; details: Bos taurus
A2780 = assay: Cytotoxicity against human A2780 cells after 48 hrs by sulforhodamine B assay; format: functional; details: A2780, 48 h; how it was run: as §1
COLO 205 = assay: Cytotoxicity against human Colo205 cells after 48 hrs by sulforhodamine B assay; format: functional; details: COLO 205, 48 h; how it was run: as §1
[3] = Cytotoxicity against human AW8507 cells after 48 hrs by sulforhodamine B assay; format: functional; details: AW8507, 48 h; how it was run: as §1
KB = assay: Cytotoxicity against human KB cells after 48 hrs by sulforhodamine B assay; format: functional; how it was run: as §1
PC-3 = assay: Cytotoxicity against human PC3 cells after 48 hrs by sulforhodamine B assay; format: functional; details: PC-3, 48 h; how it was run: as §1
DNA [4] = assay: Binding affinity to calf thymus DNA at pH 7.0 at 20 uM after 18 hrs by thermal denaturation assay; format: nucleic-acid assay; details: Bos taurus
ZR-75-1 = assay: Cytotoxicity against human Zr-75-1 cells after 48 hrs by sulforhodamine B assay; format: functional; details: ZR-75-1, 48 h; how it was run: as §1
A549 = assay: Cytotoxicity against human A549 cells after 48 hrs by sulforhodamine B assay; format: functional; details: A549, 48 h; how it was run: as §1
HOP-62 = assay: Cytotoxicity against human HOP62 cells after 48 hrs by sulforhodamine B assay; format: functional; details: HOP-62, 48 h; how it was run: as §1
MCF7 = assay: Cytotoxicity against human MCF7 cells after 48 hrs by sulforhodamine B assay; format: functional; details: MCF7, 48 h; how it was run: as §1

## COc1cc2c(cc1OCCCCCSc1nnc3n1S(=O)(=O)c1ccccc1N3C)N=C[C@@H]1CCCN1C2=O
SiHa
  GI50: 27900 nM
[1]
  GI50: 1950 nM
DNA [2]
  ΔTm: 2.6 °C
A2780
  GI50: 1920 nM
COLO 205
  GI50: 2190 nM
[3]
  GI50: 220 nM
KB
  GI50: 25600 nM
PC-3
  GI50: 25500 nM
DNA [4]
  ΔTm: 2.4 °C
ZR-75-1
  GI50: 28500 nM
A549
  GI50: 2450 nM

## COc1cc2c(cc1OCCCCCSc1nnc3n1S(=O)(=O)c1ccccc1N3c1ccccc1)N=C[C@@H]1CCCN1C2=O
SiHa
  GI50: 2300 nM
[1]
  GI50: 1780 nM
DNA [2]
  ΔTm: 1.5 °C
HOP-62
  GI50: 2350 nM
A2780
  GI50: 2010 nM
COLO 205
  GI50: 25600 nM
[3]
  GI50: 2480 nM
KB
  GI50: 2460 nM
PC-3
  GI50: 2400 nM
DNA [4]
  ΔTm: 1.3 °C
ZR-75-1
  GI50: 24000 nM
A549
  GI50: 30300 nM

## COc1cc2c(cc1O)N=C[C@@H]1CCCN1C2=O
DNA [2]
  ΔTm: 0.7 °C
DNA [4]
  ΔTm: 0.7 °C

## COc1cccc2c1C(=O)c1c(O)c3c(c(O)c1C2=O)C[C@@](O)(C(=O)CO)C[C@@H]3O[C@H]1C[C@H](N)[C@H](O)[C@H](C)O1 [DOXORUBICIN]
SiHa
  GI50: 180 nM
[1]
  GI50: 100 nM
MCF7
  GI50: 170 nM
HOP-62
  GI50: 140 nM
A2780
  GI50: 160 nM
COLO 205
  GI50: 140 nM
[3]
  GI50: 170 nM
KB
  GI50: 1720 nM

## COc1cc2c(cc1OCCCSc1nnc3n1S(=O)(=O)c1ccccc1N3C)N=C[C@@H]1CCCN1C2=O
SiHa
  GI50: 2120 nM
[1]
  GI50: 2240 nM
MCF7
  GI50: 2060 nM
DNA [2]
  ΔTm: 1.7 °C
HOP-62
  GI50: 2130 nM
A2780
  GI50: 1830 nM
COLO 205
  GI50: 1930 nM
[3]
  GI50: 2240 nM
KB
  GI50: 2380 nM
PC-3
  GI50: 2150 nM
DNA [4]
  ΔTm: 1.5 °C
ZR-75-1
  GI50: 2190 nM
A549
  GI50: 2290 nM

## COc1cc2c(cc1OCCCCSc1nnc3n1S(=O)(=O)c1ccccc1N3C)N=C[C@@H]1CCCN1C2=O
SiHa
  GI50: 27000 nM
[1]
  GI50: 26600 nM
MCF7
  GI50: 2290 nM
DNA [2]
  ΔTm: 0.7 °C
A2780
  GI50: 2170 nM
COLO 205
  GI50: 2110 nM
[3]
  GI50: 2290 nM
KB
  GI50: 26400 nM
PC-3
  GI50: 25500 nM
DNA [4]
  ΔTm: 0.5 °C
ZR-75-1
  GI50: 25900 nM
A549
  GI50: 2280 nM

## COc1cc2c(cc1OCCCSc1nnc3n1S(=O)(=O)c1ccccc1N3c1ccccc1)N=C[C@@H]1CCCN1C2=O
DNA [2]
  ΔTm: 1.5 °C
A2780
  GI50: 30000 nM
DNA [4]
  ΔTm: 1.2 °C
ZR-75-1
  GI50: 26000 nM

## COc1cc2c(cc1OCCCCSc1nnc3n1S(=O)(=O)c1ccccc1N3c1ccccc1)N=C[C@@H]1CCCN1C2=O
[1]
  GI50: 1980 nM
DNA [2]
  ΔTm: 0.7 °C
A2780
  GI50: 2270 nM
[3]
  GI50: 25800 nM
PC-3
  GI50: 28800 nM
DNA [4]
  ΔTm: 0.6 °C
A549
  GI50: 29700 nM

Reference: ChEMBL document CHEMBL1156549, “Synthesis, DNA-binding ability and evaluation of antitumour activity of triazolo[1,2,4]benzothiadiazine linked pyrrolo[2,1-c][1,4]benzodiazepine conjugates” (2008)
